The source of these data is ChEMBL document CHEMBL1137848, “Discovery of isoxazolinone antibacterial agents. Nitrogen as a replacement for the stereogenic center found in oxazolidinone antibacterials” (2004).

Converted amounts (≈) assume the structure as drawn.

Common to all, as to type: functional
Test [1] relates to Staphylococcus aureus. Kind of test: Minimum inhibitory concentration against Staphylococcus aureus (strain A15090) in presence of 50% calf serum. An outline of the steps:
(§1)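 Microbroth dilution MIC following the NCCLS method, with 50% calf serum added. Mueller-Hinton broth, inoculum approximately 5·10⁵ CFU/well, incubated at 35 °C for 18 h in ambient air.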

In test [2] the test system is Staphylococcus aureus. In words: Minimum inhibitory concentration against methicillin resistant Staphylococcus aureus (strain A27223) in presence of 50% calf serum. An outline of the steps:
as §1

Test [3] concerns Enterococcus faecalis. Kind of test: Minimum inhibitory concentration against Enterococcus faecalis (strain A20688) in absence of calf serum. An outline of the steps: (§2)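 Broth microdilution MIC per NCCLS method in Mueller-Hinton broth without serum. Final inoculum approximately 5·10⁵ CFU/well in microtiter plates, incubated 35 °C for 18 h in ambient air.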
Test [4] relates to Staphylococcus aureus. Kind of test: Minimum inhibitory concentration against Staphylococcus aureus (strain A15090) in absence of calf serum. An outline of the steps: as §2
Test [5] concerns Staphylococcus aureus. In words: Minimum inhibitory concentration against methicillin resistant Staphylococcus aureus (strain A27223) in absence of calf serum. An outline of the steps:
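Microbroth dilution MIC following the NCCLS method, no serum added. Mueller-Hinton broth, inoculum approximately 5·10⁵ CFU/well, incubated at 35 °C for 18 h in ambient air.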

Test [6] has as its system Haemophilus influenzae. Kind of test: Minimum inhibitory concentration against Haemophilus influenzae (strain A20191) in absence of calf serum. An outline of the steps: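 MIC by NCCLS microbroth dilution in Haemophilus test medium broth without serum. Inoculum approximately 5·10⁵ CFU/well in microtiter plates, incubated at 35 °C for 18 h in ambient air.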
Test [7] relates to Enterococcus faecalis. In words: Minimum inhibitory concentration against Enterococcus faecalis (strain A20688) in presence of 50% calf serum. An outline of the steps:
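Broth microdilution MIC per NCCLS method in Mueller-Hinton broth supplemented with 50% calf serum. Final inoculum approximately 5·10⁵ CFU/well, incubated 35 °C for 18 h in ambient air.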

Regarding `COc1cccc(-c2cn(CNC(C)=O)oc2=O)c1`, the MIC in test [1] is 64 µg/mL; in test [2], more than 64 µg/mL; in test [3], 32 µg/mL (≈ 122 µM); in test [4] it was 32 µg/mL (≈ 122 µM); in test [5], 16 µg/mL (≈ 61 µM); in test [6], more than 64 µg/mL. The MIC in test [7] is more than 64 µg/mL.
For `CC(=O)NCn1cc(-c2ccc3c(c2)OCO3)c(=O)o1`, the MIC in test [1] was determined as 4 µg/mL; in test [2], 4 µg/mL; in test [3], 1 µg/mL (≈ 3.62 µM); in test [4] it was 2 µg/mL (≈ 7.24 µM); in test [5] it was 1 µg/mL (≈ 3.62 µM); in test [6] it was 16 µg/mL (≈ 57.9 µM). The MIC in test [7] stood at 8 µg/mL.
`CC(=O)NCn1cc(-c2cccc(Cl)c2)c(=O)o1`: the MIC in test [1] was more than 64 µg/mL; in test [2] it was 16 µg/mL; in test [3], 16 µg/mL (≈ 60 µM); in test [4] it was 8 µg/mL (≈ 30 µM); in test [5], 4 µg/mL (≈ 15 µM); in test [6], 32 µg/mL (≈ 120 µM). In addition, the MIC in test [7] is more than 64 µg/mL.
Regarding `CC(=O)NCn1cc(-c2cc(C(F)(F)F)cc(C(F)(F)F)c2)c(=O)o1`, the MIC in test [3] was more than 128 µg/mL; in test [4], more than 128 µg/mL; in test [6] it was more than 64 µg/mL.
As to `Oc1oncc1-c1ccc(-c2ccccc2)cc1`, the MIC was more than 64 µg/mL in test [1]; more than 128 µg/mL in test [3]; more than 128 µg/mL in test [4]; more than 64 µg/mL in test [6]; more than 64 µg/mL in test [7].
On to `CC(=O)NCn1cc(-c2cc(F)cc(F)c2)c(=O)o1`, for which the MIC was 32 µg/mL (≈ 119 µM) in test [3], 8 µg/mL (≈ 29.8 µM) in test [4], 8 µg/mL (≈ 29.8 µM) in test [5] and more than 64 µg/mL in test [6].
Turning to `NC(=O)Cn1cc(-c2ccccc2)c(=O)o1`, the figures for the MIC in test [3] and in test [6] were more than 128 µg/mL and more than 64 µg/mL, respectively.
As for `COc1ccc(-c2cn(CNC(C)=O)oc2=O)cc1`, the MIC in test [1] was 4 µg/mL; in test [2] it was 4 µg/mL; in test [3] it was 2 µg/mL (≈ 7.63 µM); in test [4], 2 µg/mL (≈ 7.63 µM); in test [5], 1 µg/mL (≈ 3.81 µM); in test [6], 16 µg/mL (≈ 61 µM). Also, in test [7], the MIC is 8 µg/mL.
In the case of `CC(=O)NCn1cc(-c2ccc(-c3ccccc3)cc2)c(=O)o1`, the MIC is more than 64 µg/mL in test [1]; 64 µg/mL in test [2]; 4 µg/mL (≈ 13 µM) in test [3]; 4 µg/mL (≈ 13 µM) in test [4]; 1 µg/mL (≈ 3.24 µM) in test [5]; 16 µg/mL (≈ 51.9 µM) in test [6]. Further, the MIC in test [7] worked out at 64 µg/mL.
With `CSc1ccc(-c2cnoc2O)cc1`, the MIC was more than 64 µg/mL in test [1]; more than 128 µg/mL in test [3]; more than 128 µg/mL in test [4]; more than 64 µg/mL in test [6]; more than 64 µg/mL in test [7].
Take `CSc1ccc(-c2cn(CNC(C)=O)oc2=O)cc1`: the MIC in test [1] was determined as 16 µg/mL; in test [2], 8 µg/mL; in test [3], 1 µg/mL (≈ 3.59 µM); in test [4] it was 2 µg/mL (≈ 7.19 µM); in test [5] it was 1 µg/mL (≈ 3.59 µM); in test [6], 8 µg/mL (≈ 28.7 µM). In addition, the MIC in test [7] came to 16 µg/mL.
Consider `COc1ccc(-c2cnoc2O)cc1`, for which the MIC in test [1] was more than 64 µg/mL; in test [3], more than 128 µg/mL; in test [4], more than 128 µg/mL; in test [6], more than 64 µg/mL; in test [7], more than 64 µg/mL.
`CC(=O)NCn1cc(-c2ccc(F)c(F)c2)c(=O)o1`: the MIC in test [1] was more than 64 µg/mL; in test [3], more than 128 µg/mL; in test [4], 128 µg/mL (≈ 477 µM); in test [5], more than 128 µg/mL; in test [6] it was more than 64 µg/mL; in test [7], more than 64 µg/mL.
On to `CC(=O)NCn1cc(-c2ccc(Cl)cc2)c(=O)o1`, for which the MIC in test [3] was determined as 8 µg/mL (≈ 30 µM); in test [4] it was 8 µg/mL (≈ 30 µM); in test [5], 4 µg/mL (≈ 15 µM); in test [6], 32 µg/mL (≈ 120 µM).
`CC(=O)NCn1cc(-c2ccccc2)c(=O)o1`: the MIC in test [1] was determined as 16 µg/mL; in test [2], 8 µg/mL; in test [3], 16 µg/mL (≈ 68.9 µM); in test [4] it was 8 µg/mL (≈ 34.4 µM); in test [5], 4 µg/mL (≈ 17.2 µM); in test [6], 8 µg/mL (≈ 34.4 µM). The MIC in test [7] was 16 µg/mL.
In the case of `CC(=O)NCn1cc(-c2cccc(F)c2)c(=O)o1`, the MIC was 16 µg/mL (≈ 63.9 µM) in test [3], 8 µg/mL (≈ 32 µM) in test [4], 4 µg/mL (≈ 16 µM) in test [5] and more than 64 µg/mL in test [6].
For the compound `CC(=O)NCn1cc(-c2ccc(F)cc2)c(=O)o1`, the MIC was more than 64 µg/mL in test [1]; more than 128 µg/mL in test [3]; more than 128 µg/mL in test [4]; 32 µg/mL (≈ 128 µM) in test [6]; more than 64 µg/mL in test [7].
As to `CC(=O)NCn1cc(-c2ccc(Br)cc2)c(=O)o1`, the MIC in test [1] is more than 64 µg/mL; in test [3], 8 µg/mL (≈ 25.7 µM); in test [4] it was 4 µg/mL (≈ 12.9 µM); in test [5] it was 2 µg/mL (≈ 6.43 µM); in test [6] it was 8 µg/mL (≈ 25.7 µM); in test [7] it was more than 64 µg/mL.
As for `CC(=O)NCn1cc(-c2cccc(C(F)(F)F)c2)c(=O)o1`, the MIC in test [1] was 64 µg/mL; in test [2] it was 64 µg/mL; in test [3] it was 64 µg/mL (≈ 213 µM); in test [4] it was 32 µg/mL (≈ 107 µM); in test [5], 16 µg/mL (≈ 53.3 µM); in test [6], more than 64 µg/mL. Besides, the MIC in test [7] is more than 64 µg/mL.
For the compound `CC(=O)NCn1cc(-c2cccc(C)c2)c(=O)o1`, the MIC was 32 µg/mL (≈ 130 µM) in test [3], 8 µg/mL (≈ 32.5 µM) in test [4], 4 µg/mL (≈ 16.2 µM) in test [5] and more than 64 µg/mL in test [6].
As to `CC(=O)NCn1cc(-c2ccc(C(C)C)cc2)c(=O)o1`, the MIC in test [1] worked out at 4 µg/mL; in test [3], 2 µg/mL (≈ 7.29 µM); in test [4], 1 µg/mL (≈ 3.65 µM); in test [7], 8 µg/mL.
As to `Oc1oncc1-c1ccc2c(c1)OCO2`, the MIC in test [1] is more than 64 µg/mL; in test [3] it was more than 128 µg/mL; in test [4], more than 128 µg/mL; in test [6], more than 64 µg/mL; in test [7], more than 64 µg/mL.
With `COc1cc(OC)cc(-c2cn(CNC(C)=O)oc2=O)c1`, the MIC in test [3] was more than 128 µg/mL; in test [4], more than 128 µg/mL; in test [6], 64 µg/mL (≈ 219 µM).
For the compound `COc1ccc(-c2cn(CNC(C)=O)oc2=O)cc1OC`, the MIC in test [1] was more than 64 µg/mL; in test [3], more than 128 µg/mL; in test [4] it was 128 µg/mL (≈ 438 µM); in test [5], 64 µg/mL (≈ 219 µM); in test [6], more than 64 µg/mL; in test [7] it was more than 64 µg/mL.
For `CC(=O)NC[C@H]1CN(c2ccc(N3CCOCC3)c(F)c2)C(=O)O1` [LINEZOLID], the MIC in test [1] came to 1 µg/mL; in test [2], 1 µg/mL; in test [3], 0.5 µg/mL (≈ 1.48 µM); in test [4], 1 µg/mL (≈ 2.96 µM); in test [5], 1 µg/mL (≈ 2.96 µM); in test [6], 8 µg/mL (≈ 23.7 µM). Besides, in test [7], the MIC was 0.5 µg/mL.
